{"source": "paper PMC4132832", "about": "(Biochemical pharmacology, 2013)", "note": "Structures can show the parent of a compound that is named as a salt."}
{"biological_target": "Kir6.1/SUR2B channel (Rattus norvegicus, UniProt Q63664)", "sequence (Q63664 whole entry)": "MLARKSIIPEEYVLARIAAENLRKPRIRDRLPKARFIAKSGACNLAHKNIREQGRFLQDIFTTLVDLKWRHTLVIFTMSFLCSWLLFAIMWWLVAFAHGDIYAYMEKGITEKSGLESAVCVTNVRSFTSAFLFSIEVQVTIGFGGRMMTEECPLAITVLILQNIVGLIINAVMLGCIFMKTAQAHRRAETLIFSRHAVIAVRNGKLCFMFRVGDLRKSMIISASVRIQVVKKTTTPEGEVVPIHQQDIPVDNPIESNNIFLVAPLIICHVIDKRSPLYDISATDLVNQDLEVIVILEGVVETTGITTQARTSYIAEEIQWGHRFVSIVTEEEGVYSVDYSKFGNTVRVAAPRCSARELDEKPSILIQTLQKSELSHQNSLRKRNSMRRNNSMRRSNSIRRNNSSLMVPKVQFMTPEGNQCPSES", "sequence (P70170 whole entry partner)": "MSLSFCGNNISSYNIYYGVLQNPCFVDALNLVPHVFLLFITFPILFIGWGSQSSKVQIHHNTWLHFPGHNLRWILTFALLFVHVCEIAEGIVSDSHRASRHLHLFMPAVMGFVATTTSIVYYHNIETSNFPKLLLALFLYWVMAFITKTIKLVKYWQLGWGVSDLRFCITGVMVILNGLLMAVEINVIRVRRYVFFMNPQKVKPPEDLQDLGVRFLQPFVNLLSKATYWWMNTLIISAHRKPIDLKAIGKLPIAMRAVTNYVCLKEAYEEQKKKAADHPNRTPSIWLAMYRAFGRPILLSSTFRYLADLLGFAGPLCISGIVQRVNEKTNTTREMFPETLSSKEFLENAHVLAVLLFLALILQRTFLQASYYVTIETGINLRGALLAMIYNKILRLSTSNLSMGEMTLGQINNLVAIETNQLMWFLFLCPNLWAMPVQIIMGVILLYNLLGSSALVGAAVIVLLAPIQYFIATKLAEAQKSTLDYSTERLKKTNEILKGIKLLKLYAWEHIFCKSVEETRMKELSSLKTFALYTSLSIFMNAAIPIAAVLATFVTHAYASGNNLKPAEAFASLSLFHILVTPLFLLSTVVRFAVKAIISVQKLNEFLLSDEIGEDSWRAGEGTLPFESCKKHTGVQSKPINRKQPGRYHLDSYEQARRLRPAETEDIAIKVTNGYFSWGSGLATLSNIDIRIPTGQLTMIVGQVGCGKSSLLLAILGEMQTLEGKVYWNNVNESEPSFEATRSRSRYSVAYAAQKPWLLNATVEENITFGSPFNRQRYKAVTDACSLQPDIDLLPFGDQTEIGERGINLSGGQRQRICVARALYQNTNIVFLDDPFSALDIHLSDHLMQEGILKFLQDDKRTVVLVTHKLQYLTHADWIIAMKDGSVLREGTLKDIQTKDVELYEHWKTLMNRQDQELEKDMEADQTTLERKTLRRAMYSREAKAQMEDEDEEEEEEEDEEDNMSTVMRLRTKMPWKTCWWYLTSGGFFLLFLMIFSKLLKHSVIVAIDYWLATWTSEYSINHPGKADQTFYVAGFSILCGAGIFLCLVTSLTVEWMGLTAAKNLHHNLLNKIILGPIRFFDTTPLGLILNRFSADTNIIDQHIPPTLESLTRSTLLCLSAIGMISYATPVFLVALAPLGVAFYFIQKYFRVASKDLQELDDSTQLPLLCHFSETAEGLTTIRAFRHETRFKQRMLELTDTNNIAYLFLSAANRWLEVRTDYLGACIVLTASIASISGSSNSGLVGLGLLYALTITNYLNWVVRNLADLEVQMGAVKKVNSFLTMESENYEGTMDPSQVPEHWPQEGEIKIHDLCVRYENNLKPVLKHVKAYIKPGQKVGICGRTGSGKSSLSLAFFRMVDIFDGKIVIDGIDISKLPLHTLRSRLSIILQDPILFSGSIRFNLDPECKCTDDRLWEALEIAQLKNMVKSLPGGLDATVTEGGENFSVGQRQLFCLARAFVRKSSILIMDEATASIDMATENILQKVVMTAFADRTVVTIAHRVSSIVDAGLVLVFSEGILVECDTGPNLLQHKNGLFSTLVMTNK", "assay": "whole-cell voltage clamp, HEK293", "format": "cell-based", "outline": "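Rat Kir6.1 and SUR2B co-expressed in HEK293 with GFP marker, whole-cell patched at room temperature, holding 0 mV, 600-ms steps to -80 mV, symmetric 145 mM K+. Bath: K-gluconate/KCl, EGTA, glucose, HEPES pH 7.4. Pipette adds 1 mM K2ATP, 0.5 mM NaADP and 1 mM MgCl2. Plateau current normalized to the pinacidil/glibenclamide window. IC50 from Hill fit.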", "units": {"IC50": "µM"}}
{"smiles": "CCOc1ccc(C=C2SC(=O)N(CCN)C2=O)cc1", "note": "[A6355, 3-(2-aminoethyl)-5-[(4-ethoxyphenyl)methylidene]-1,3-thiazolidine-2,4-dione hydrochloride]", "IC50": 8}
{"smiles": "O=C1NC(=O)/C(=C/c2ccc3nccnc3c2)S1", "note": "[AS605240, (5Z)-5-(quinoxalin-6-ylmethylidene)-1,3-thiazolidine-2,4-dione]", "IC50": 60}
{"smiles": "O=C1NC(=O)/C(=C/c2ccc(-c3ccc(F)cc3O)o2)S1", "note": "[AS-252424, (5Z)-5-[[5-(4-fluoro-2-hydroxyphenyl)furan-2-yl]methylidene]-1,3-thiazolidine-2,4-dione]", "IC50": 4}
{"smiles": "O=C1NC(=O)C(Cc2ccc(O)cc2)S1", "note": "(stereo not drawn) [CDS005865, 5-(4-hydroxybenzyl)-2,4-thiazolidinedione]", "IC50": "> 100"}
{"smiles": "CCc1ccc(C(=O)COc2ccc(CC3SC(=O)NC3=O)cc2)nc1", "note": "(stereo not drawn) [Cay10415, 5-[[4-[2-(5-ethylpyridin-2-yl)-2-oxoethoxy]phenyl]methyl]-1,3-thiazolidine-2,4-dione]", "IC50": 15}
{"smiles": "CC1(COc2ccc(CC3SC(=O)NC3=O)cc2)CCCCC1", "note": "(stereo not drawn) [Ciglitazone, 5-[[4-[(1-methylcyclohexyl)methoxy]phenyl]methyl]-1,3-thiazolidine-2,4-dione]", "IC50": 120}
{"smiles": "Cc1oc(-c2ccccc2)nc1CCC(=O)c1ccc(CC2SC(=O)NC2=O)cc1", "note": "(stereo not drawn) [Darglitazone, 5-[[4-[3-(5-methyl-2-phenyl-1,3-oxazol-4-yl)propanoyl]phenyl]methyl]-1,3-thiazolidine-2,4-dione]", "IC50": 25}
{"smiles": "O=C1NC(=O)C(Cc2ccc3c(c2)CC[C@H](Cc2ccccc2)O3)S1", "note": "(stereo partly drawn) [Englitazone, 5-[(2-benzyl-3,4-dihydro-2H-chromen-6-yl)methyl]-1,3-thiazolidine-2,4-dione]", "IC50": 7}
{"smiles": "CC(C)OC(=O)C(C)(C)Oc1ccc(C(=O)c2ccc(Cl)cc2)cc1", "note": "[Fenofibrate, propan-2-yl 2-[4-(4-chlorobenzoyl)phenoxy]-2-methylpropanoate]", "IC50": 80}
{"smiles": "Cc1cc(SCc2sc(-c3ccc(C(F)(F)F)c(F)c3)nc2C)ccc1OCC(=O)O", "note": "[GW0742, 2-[4-[[2-[3-fluoro-4-(trifluoromethyl)phenyl]-4-methyl-1,3-thiazol-5-yl]methylsulfanyl]-2-methylphenoxy]acetic acid]", "IC50": 80}
{"smiles": "Cc1cc(SCc2sc(-c3ccc(C(F)(F)F)cc3)nc2C)ccc1OCC(=O)O", "note": "[GW501516, 2-[2-methyl-4-[[4-methyl-2-[4-(trifluoromethyl)phenyl]-1,3-thiazol-5-yl]methylsulfanyl]phenoxy]acetic acid]", "IC50": 120}
{"smiles": "Cc1ccc(C)c(OCCCC(C)(C)C(=O)O)c1", "note": "[Gemfibrozil, 5-(2,5-dimethylphenoxy)-2,2-dimethylpentanoic acid]", "IC50": 290}
{"smiles": "CCc1ccc(CCOc2ccc(CC3SC(=O)NC3=O)cc2)nc1", "note": "(stereo not drawn) [Pioglitazone, 5-[[4-[2-(5-ethylpyridin-2-yl)ethoxy]phenyl]methyl]-1,3-thiazolidine-2,4-dione]", "IC50": 95}
{"smiles": "CN(CCOc1ccc(CC2SC(=O)NC2=O)cc1)c1ccccn1", "note": "(stereo not drawn) [Rosiglitazone, 5-[[4-[2-[methyl(pyridin-2-yl)amino]ethoxy]phenyl]methyl]-1,3-thiazolidine-2,4-dione]", "IC50": 12}
{"smiles": "Cc1c(C)c2c(c(C)c1O)CCC(C)(COc1ccc(CC3SC(=O)NC3=O)cc1)O2", "note": "(stereo not drawn) [Troglitazone, 5-[[4-[(6-hydroxy-2,5,7,8-tetramethyl-3,4-dihydrochromen-2-yl)methoxy]phenyl]methyl]-1,3-thiazolidine-2,4-dione]", "IC50": 100}
